Drawing on ChEMBL document CHEMBL4513216, “Probing the Open Global Health Chemical Diversity Library for Multistage-Active Starting Points for Next-Generation Antimalarials” (ACS Infect Dis, 2020), this text covers cytotoxicity for 95 compounds.

This data set can be described thus: Toxicity liver stage against HepG2, at 10uM. The format is cell-based. Also on record: test concentration 10 uM, cell line HepG2-A16-CD81EGFP. The conditions noted are these: human, HepG2-A16-CD81EGFP cells; read-out: INHIBITION
In short, it runs like this: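 Uninfected HepG2-A16-CD81EGFP cells, 3 × 10^3 per well, 1536-well, plated on prespotted compound at 10 μM final, parasite-free screening media added to match infected plates; puromycin 10 μM positive, DMSO 0.5% negative; run in parallel with 48 h PbLuc assay at 37 °C, 5% CO2; viability by CellTiter-Glo luminescence, normalized to controls.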
As for `CCOCc1ccc(CNc2nc(OC)ncc2Cl)cc1`, the cytotoxicity at 10 µM came to 13.2%.
Consider `CCC(=O)N1CCC2(CC1)C(=O)N(C)CCN2Cc1csc(C)n1`, for which the cytotoxicity at 10 µM worked out at 5.59%.
In the case of `COc1ccc(NC(=O)CSc2nc(C)c(C)c(C)c2C#N)cn1`, the cytotoxicity at 10 µM is -0.82%.
With `CCOCC1CN(Cc2cccnc2OC)Cc2cnn(C)c21` (stereo not given), the cytotoxicity at 10 µM is -1.6%.
For the compound `CSCC(=O)N1CCc2[nH]nc(-c3ccc4c(c3)OCO4)c2C1`, the cytotoxicity at 10 µM is -139%.
With `Cc1ccc(CNC2(Cc3cc(-c4cccc(O)c4)on3)COC2)o1`, the cytotoxicity at 10 µM is -0.873%.
For `Cc1cccc(OC2CN(C(=O)c3cnn(C)c3)C2)c1`, the cytotoxicity at 10 µM is -2.92%.
For the compound `CN(C)c1cc2c(nn1)CCN(C(=O)c1cc3c(s1)CCOC3)C2`, the cytotoxicity at 10 µM stood at 2.35%.
The same measure for `CC(c1cccnc1)N1CCN(CCc2ccccn2)CC1` (stereo not given): -6.18%; for `CN(C)C(CNc1c(NCc2ccco2)c(=O)c1=O)c1ccccc1` (stereo not given): 5.16%.
In the case of `CN(C)C(CNC(=O)NCCS(C)(=O)=O)c1ccco1` (stereo not given), the cytotoxicity at 10 µM was 4.41%.
The same measure for `CCc1noc(C)c1C(=O)N1CCCC1c1c(C)nn(C)c1C` (stereo not given): -6.97%; for `O=C(c1ccccc1)N1CC[C@H]2C[C@@H](c3nnc(C4CC4)o3)O[C@@H]2C1`: -99.2%.
As for `Cc1ccc(C(=O)NCCS(C)(=O)=O)c(=O)[nH]1`, the cytotoxicity at 10 µM was -9.32%.
The same measure for `Cc1n[nH]c(CN2CCN(c3ncnc4scc(C)c34)CC2)c1Cl`: 58.4%; for `Cc1ccc(-c2cc(C3=NC(=CN4CCN(C)CC4)NO3)[nH]n2)cc1`: -10.5%.
As to `Cc1ncc(C)c(N2Cc3cnn(Cc4ccc(F)cc4)c3C2)n1`, the cytotoxicity at 10 µM amounted to 3.3%.
On to `Cc1nccn1C1CCCN(C(=O)c2ccc3c(c2)COC3)C1` (stereo not given), for which the cytotoxicity at 10 µM was -10.8%.
Regarding `CCN1C(=O)CCCC12CCCN(C(=O)c1sccc1C)C2` (stereo not given), the cytotoxicity at 10 µM is 3.73%.
The same measure for `CN1CCOC[C@H]1c1nc(-c2cccc(F)c2)c[nH]1`: -3.68%.
`Cc1nccn1CC1CCCN1S(=O)(=O)Cc1cccc(F)c1` (stereo not given): the cytotoxicity at 10 µM is -15.8%.
As to `Cc1cccc(-n2nc(CC(C)C)nc2CCCC(N)=O)c1`, the cytotoxicity at 10 µM was 3.4%.
As to `Cn1cc(C(=O)N2CCCC(Cc3cncc4ccccc34)C2)cn1` (stereo not given), the cytotoxicity at 10 µM is -13.2%.
As to `COc1ccccc1[C@@H]1CN(Cc2cnn(C)c2C)C[C@H]1C(=O)O`, the cytotoxicity at 10 µM is -3.53%.
Regarding `COc1c(CNCCc2c[nH]c3cc(F)ccc23)c(C(C)C)nn1C`, the cytotoxicity at 10 µM turned out to be 4.64%.
Take `O=C(NCCNC(=O)C1CC1)c1sccc1Br`: the cytotoxicity at 10 µM came to 1.66%.
Take `Cc1cc2[nH]c(CN3CCOC(Cc4ccccc4)C3)cc(=O)n2n1` (stereo not given): the cytotoxicity at 10 µM was -24.1%.
Turning to `COc1nc(C)c(C(=O)N2CCc3[nH]nc(C4CCCC4)c3C2)s1`, the cytotoxicity at 10 µM is 7.51%.
The same measure for `CCc1nnc(CN(C)c2nccc(CCC(F)(F)F)n2)o1`: 7.4%; for `CSc1ncccc1C(=O)NCCC(O)c1ccco1` (stereo not given): -2.93%; for `N#Cc1cccc(OCCN2CCNC(=O)C2c2cccs2)c1` (stereo not given): 6.76%.
As for `Cc1cc2nc(CN(C)c3ccc(Cl)cc3)cc(=O)n2o1`, the figure is -13%; as for `O=C(c1cc(C2CC2)no1)N1C[C@@H]2CC[C@H]1CN(Cc1ccccn1)C2`, 2.21%.
In the case of `O=c1c2ccccc2nc2n1C(CSc1ccc(F)cc1)CN2` (stereo not given), the cytotoxicity at 10 µM was 11.2%.
For `CC(=O)N(C)c1nc(CN2CCOC(Cn3cccn3)C2)cs1` (stereo not given), the cytotoxicity at 10 µM was -12.8%.
With `Cc1oc(C(=O)O)cc1S(=O)(=O)Nc1c(F)cccc1-n1cccn1`, the cytotoxicity at 10 µM was -3.45%.
As for `Cc1nc(C2CCCN(C(=O)CCCn3cccn3)C2)sc1C` (stereo not given), the figure is -0.317%; as for `O=C(COCC(=O)N1CCCCCC1)NCc1cccc(Br)c1`, 1.47%; as for `Cc1ccc(-n2cccn2)cc1S(=O)(=O)N1C[C@H](C2CC2)[C@@H](N)C1`, 0.479%.
As to `O=C(c1cnc(NCC2CCCO2)c(Cl)c1)N1CCCCC1` (stereo not given), the cytotoxicity at 10 µM was 0.139%.
On to `CCCn1cnnc1CNCc1c[nH]nc1-c1ccc(F)cc1`, for which the cytotoxicity at 10 µM came out at 2.69%.
In the case of `CN(C)CC(=O)N1CCN(C(=O)c2cccc3[nH]ncc23)CC1`, the cytotoxicity at 10 µM was -11.6%.
The same measure for `CCN1CC(C(=O)NCc2ccc3c(c2)nc(C)n3C)CCC1=O` (stereo not given): -6.9%; for `COCc1cccc(C(=O)N(C)Cc2ncc(C)c(OC)c2C)c1`: -13.1%.
The same measure for `CCC(CO)N(Cc1ccsc1)Cc1ccc(-c2ccn[nH]2)s1` (stereo not given): -1.37%; for `O=C(NCC(=O)N1CCC2(CC1)OCCO2)c1ccoc1`: -9.55%; for `COCCCN(Cc1cnc(N2CCCC2)nc1)C1CCN(C)CC1`: -10.3%.
Regarding `Cc1nccn1C1CCCN(C(=O)c2ccc3c(c2)nc(C)n3C)C1` (stereo not given), the cytotoxicity at 10 µM was -9.75%.
As to `O=C(c1cc(C2CC2)[nH]n1)N1CCCN(c2nccs2)CC1`, the cytotoxicity at 10 µM turned out to be 6.37%.
As for `Cc1cc(CN2CCN(c3ccc4nncn4n3)CC2)no1`, the figure is -4.6%; as for `O=S(=O)(CCN1CCCCC1Cn1cccn1)c1ccccc1` (stereo not given), -8.66%.
With `NC(=O)[C@@H]1CN2CCN(C(=O)C3CC3)C[C@@H]2[C@H]1c1ccccc1`, the cytotoxicity at 10 µM amounted to 3.88%.
For the compound `CCNC(=O)Nc1ncc(-c2cccnc2)s1`, the cytotoxicity at 10 µM amounted to 14.6%.
`Cn1c(CN2CCC(O)CC2)nnc1C1CCCN(C(=O)C2CNC2)C1` (stereo not given): the cytotoxicity at 10 µM stood at 3.19%.
With `COCCN1Cc2nccn2CC(COCc2csc(C)n2)C1` (stereo not given), the cytotoxicity at 10 µM came to 6.22%.
On to `CCc1nnc(CN2CCCC2Cn2cc(C)cn2)o1` (stereo not given), for which the cytotoxicity at 10 µM is -6.64%.
The same measure for `Cn1cc(C(=O)N2CCO[C@@H]3CN(C4CCC4)C[C@@H]3C2)cn1`: 8.55%; for `CC1(C)CN(C(=O)CC2CCC2)C[C@]1(C)O`: -9.15%; for `Cc1cccc(NC(=O)C2(n3cnnn3)CCCCC2)n1`: -1.05%.
Consider `O=C(NCCC(O)c1cccs1)c1ccc(Br)o1` (stereo not given), for which the cytotoxicity at 10 µM was -15.2%.
Consider `Cc1ccc(OCC(=O)NC2CCN(S(C)(=O)=O)CC2)cc1`, for which the cytotoxicity at 10 µM is -0.0552%.
For `COc1ccccc1S(=O)(=O)N1CCC2(CC1)OCCCC2O` (stereo not given), the cytotoxicity at 10 µM came to 0.0773%.
As for `CC(C)Oc1ncnc2c1CCN(Cc1cccs1)CC2`, the cytotoxicity at 10 µM is -0.935%.
Take `Cn1nc2c(cc1=O)CN(Cc1nc(-c3ccsc3)no1)CC2`: the cytotoxicity at 10 µM was -2.21%.
The same measure for `O=C(Nc1cnccn1)[C@H]1COC[C@H]2CN(c3ncc(F)cn3)C[C@H]21`: -0.695%; for `CC(=O)N1CCN(c2cc(-n3cccc3)ncn2)CC1`: -2%; for `COc1ccc(OC)c(NC(=O)c2c(C)cn(C)c2CC(=O)O)c1`: -1.52%.
The same measure for `Cc1csc(C(C)(C)NCC(=O)N2CCCC(C(N)=O)C2)n1` (stereo not given): 5.73%; for `COc1cccc(-c2cnnc(N(C)CCC3CCCCO3)n2)c1` (stereo not given): 12.7%; for `CCOC(=O)[C@H]1[C@@H](O)C(=O)N(C)C12CCN(C(=O)CC1CCCC1)CC2`: -1%.
As for `CC(C)n1cnnc1CN1C(=O)CCc2ccccc21`, the figure is 0.0849%; as for `CC(C)c1nc(C2CCCN(C(=O)CS(=O)(=O)C(C)C)C2)no1` (stereo not given), 8.75%.
Turning to `CC(C)N1C[C@@H]2CN(C(=O)NCc3ccccc3)CCC[C@]2(C(=O)O)C1`, the cytotoxicity at 10 µM is 9.37%.
`Cc1nccn1CCCn1c(=O)cnc2ccccc21`: the cytotoxicity at 10 µM was 1.53%.
The same measure for `CN(C)C1COC2(CCN(S(=O)(=O)c3ccc(F)cc3)CC2)C1` (stereo not given): -129%; for `COc1cccc2c1OCC(C(=O)NCCn1nc(C)c(Cl)c1C)C2` (stereo not given): -5.89%.
In the case of `Cc1cc(CN2CC[C@H]3C(=O)N(c4cccnc4)CCO[C@H]3C2)no1`, the cytotoxicity at 10 µM was -66.8%.
With `Cc1cnn(CCNCC(O)c2ccc(C(F)(F)F)cc2)c1` (stereo not given), the cytotoxicity at 10 µM is 4.48%.
As for `Cc1nn(C)c2nc(NCCCN3CCCC(C(N)=O)C3)sc12` (stereo not given), the cytotoxicity at 10 µM is -9.8%.
The same measure for `O=C1CCNc2cc3c(cc2CN1CC1CC1)OCO3`: -5.83%.
As for `Cc1nc(N2CCC(CC(=O)N3CCCC3)CC2)c2cnn(C)c2n1`, the cytotoxicity at 10 µM came to 0.866%.
On to `CCc1nc(C(=O)N2CCN(Cc3ccc(Cl)cc3)CC2)c[nH]1`, for which the cytotoxicity at 10 µM was -6.85%.
`CN(C(=O)c1ccn(C)n1)[C@@H]1CCC[C@@H](Oc2ccccc2)[C@@H]1O`: the cytotoxicity at 10 µM is -10.3%.
Turning to `O=C(Cc1cccc(F)c1)N1CCCCC1c1ccn2ccnc2n1` (stereo not given), the cytotoxicity at 10 µM was -0.619%.
As to `Cn1ccc2cc(C(=O)N3CC[C@@]4(O)CCCC[C@H]4C3)ccc21`, the cytotoxicity at 10 µM is -46.8%.
As for `OCC1(Cc2ccc(F)cc2F)CCCN(Cc2ccncc2)C1` (stereo not given), the figure is -3.44%; as for `COC(=O)N1CCCN(C(=O)NC2CCc3ccccc3C2)CC1` (stereo not given), -1.14%.
Regarding `CN1CCN(C2CCN(CC(=O)NCC(F)(F)F)CC2)C1=O`, the cytotoxicity at 10 µM is -9.78%.
As for `Cc1cnn(C2CCCN(C(=O)c3sccc3C#N)C2)c1` (stereo not given), the figure is 0.736%.
For the compound `CC(=O)N1CCC2(CC1)CN(C(=O)[C@@H]1CSCN1)c1ccc(Cl)cc12`, the cytotoxicity at 10 µM was -1.91%.
As to `OCC1(O)CCCN(Cc2nnc(-c3ccccc3)o2)CC1` (stereo not given), the cytotoxicity at 10 µM was -3.69%.
As for `Cc1nc(COC[C@@H]2CC[C@H]3[C@H](CCN3C(=O)C3CC3)O2)cs1`, the figure is -73.9%.
For the compound `CSCc1cc(C(=O)NC2(C#N)CCSC2)ccc1F` (stereo not given), the cytotoxicity at 10 µM is -4.59%.
In the case of `Cc1cccnc1NCCNC(=O)c1cnc(-c2ccccn2)nc1O`, the cytotoxicity at 10 µM amounted to 26.4%.
On to `Cc1cc(Cl)ccc1S(=O)(=O)NCC(C)N1CCN(C)CC1` (stereo not given), for which the cytotoxicity at 10 µM came to 8.35%.
